High-throughput results (PubChem)
Rows were chosen to be rich in hits. Some 6.4% of all compounds tested hit in one or more screens of this group.
Jurkat viability: reduces viability or proliferation of Jurkat cells; Jurkat E6.1 viability, ATP luminescence, 48 h; inhibition, % at 4 µM; 1.2% of 56,000 active; AID 463;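 active = inhibition above the mean inhibition of all tested compounds plus 3 SD, cut at about 28% in these data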
Ecoli WT expand: E. coli BW25113 growth inhibition, expanded screen; OD600 absorbance; growth inhibition, % at 100 µM; 0.15% of 98,000 active; AID 710;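 active = growth inhibition above about 50% at one test dose, limit read from the data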;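 note: growth measured after 20 h incubation at 37 °C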
H69AR growth 86K: growth inhibitors of human H69AR lung tumor cells | H69AR lung tumor viability, ATP luminescence, 72 h; active compounds read low | viability, % at 10 µM | 6% of 85,000 active;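 active = viability at or below 40%; inactive = viability above 40%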;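 note: multidrug resistant small cell line overexpressing MRP-1 efflux transporter; 100% = mean luminescence of untreated control wells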
Fibroblast inh: blocks proliferation of human lung fibroblasts | AID 719 | 1.1% of 85,000 active | viability, % at 10 µM | LL 47 human lung fibroblast viability, ATP luminescence; active compounds read low;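 active = viability at or below 50% in the single dose screen; inactive = viability above 50%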;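 note: compound exposure lasted 72 h before the ATP readout; 100% = median luminescence of untreated cell-only wells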
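Test system: LL 47 human lung fibroblasts / Quantity: 1,150 cells in each well / Medium: IMEM growth medium with 15% fetal bovine serum / Incubation: 72 h compound exposure at 37 °C after overnight plating / Detection: CellTiter-Glo luminescence measuring cellular ATP / Read-out: % viability versus median cells-only luminescence / Benchmarks: cell-only wells, no compound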
HUVEC prolif 384: inhibitors of human endothelial cell proliferation. HUVEC proliferation, CellTiter-Glo luminescence, 72 h; active compounds read low. viability, % at 10 µM (by protocol). 1.1% of 86,000 active. AID 648;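 active = viability at or below 30%; inactive = viability above 30%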;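 note: 100% = median luminescence of DMSO-only cell control wells on each plate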
tolC growth inh: blocks growth of E. coli BW25113 tolC mutant. 2.2% of 65,000 active. OD615. growth inhibition, % at 10 µM (by protocol);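 active = growth inhibition at or above a cutoff equal to the mean over every tested compound plus 3 SD, cut at about 60% in these data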;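 note: growth measured after 20 h incubation at 37 °C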
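Doses: one dose of 10 µM final / Material: E. coli BW25113 ΔtolC::kan, tolC deletion mutant strain / Buffer or medium: LB with kanamycin 50 µg/mL / Evaluation: percent growth inhibition / Detection: optical density read at 615 nm / Incubation: 37 °C, 20 h exposure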
Numbers without * were called inactive.

What do the screens show for `Cc1cc(NC(=O)NC2(C(F)(F)F)Oc3ccc(Cl)cc3O2)no1` (centres undefined)?
tolC growth inh: -2.8

How did CCCn1c(NCCO)nc2ccccc21 do in these assays?
Ecoli WT expand: 6.0; H69AR growth 86K: 104.3; Fibroblast inh: 97.2; HUVEC prolif 384: 99.4

What do the screens show for `CC(C)[C@H](N)c1nnc(SC/C=C/c2ccccc2)o1`?
Ecoli WT expand: 12.0; H69AR growth 86K: 98.4; Fibroblast inh: 104.2; HUVEC prolif 384: 88.6

Results for O=C1NCCCc2c1oc1ccc(O)cc21 ?
Jurkat viability: 1.0; Ecoli WT expand: 12.0; H69AR growth 86K: 65.4; Fibroblast inh: 104.8; HUVEC prolif 384: 101.8; tolC growth inh: 4.0

What do the screens show for `CCn1c(=O)cc(OCC(=O)N2CCN(C(=O)c3ccco3)CC2)c2ccccc21`?
Jurkat viability: -1.1; Ecoli WT expand: -1.0; tolC growth inh: -8.6

How did CC(=O)N(Cc1ccc(F)cc1)C1=C(NCCc2ccccc2)C(=O)c2ccccc2C1=O do in these assays?
Ecoli WT expand: -9.0; H69AR growth 86K: 1.2*; Fibroblast inh: 1.8*; HUVEC prolif 384: 4.3*

Results for Cc1ccc(-c2csc3ncn(-n4c(C)ccc4C)c(=O)c23)o1 ?
Jurkat viability: -4.3; Ecoli WT expand: -9.0; H69AR growth 86K: 75.4; Fibroblast inh: 85.6; HUVEC prolif 384: 94.1; tolC growth inh: 67.2*

How did Cc1cc(Nc2ccc(Cl)cc2)n(-c2ccccc2)n1 do in these assays?
Ecoli WT expand: 11.0; H69AR growth 86K: 95.2; Fibroblast inh: 54.1; HUVEC prolif 384: 82.9

How did COc1ccc(-c2nc3c(c(=O)n(C)c(=O)n3C)n2CC2CC(c3ccccc3)=NO2)cc1OC (centres undefined) do in these assays?
Jurkat viability: -0.2; H69AR growth 86K: 6.3*; Fibroblast inh: 103.0; HUVEC prolif 384: 75.3

What do the screens show for `Oc1ccc(Cl)cc1-c1cc(-c2ccccc2Cl)[nH]n1`?
H69AR growth 86K: 30.9*; Fibroblast inh: 76.4; HUVEC prolif 384: 62.2

Results for Cn1c(=O)c2c(nc(NCCO)n2CCc2ccccc2)n(C)c1=O ?
Jurkat viability: 32.1*; H69AR growth 86K: 97.4; Fibroblast inh: 102.8; HUVEC prolif 384: 109.3; tolC growth inh: -14.6

What do the screens show for `N#C/C(=C/c1ccc(F)cc1)c1nc(CCN2C(=O)c3ccccc3C2=O)cs1`?
Ecoli WT expand: -3.0

Results for Cc1nc([N+](=O)[O-])c(Br)n1CC(=O)c1ccc(Cl)cc1 ?
Ecoli WT expand: -2.0; H69AR growth 86K: 1.2*; Fibroblast inh: 77.2; HUVEC prolif 384: 77.1

Results for COCCCN(C(C)=O)c1nc(-c2ccccc2)cs1 ?
Jurkat viability: -4.7; Ecoli WT expand: 4.0; tolC growth inh: 16.0

How did CCOC(=O)c1ccc(N=c2sc(C(=O)OC)cc(=O)n2Cc2ccco2)cc1 do in these assays?
Jurkat viability: 8.2; Ecoli WT expand: -26.0; H69AR growth 86K: 1.3*; Fibroblast inh: 69.1; HUVEC prolif 384: 28.5*; tolC growth inh: 13.0

How did CCOC(=O)Nc1ccc(S(=O)(=O)NCc2ccccc2)cc1 do in these assays?
Jurkat viability: 5.0; Ecoli WT expand: -3.0; Fibroblast inh: 94.8; HUVEC prolif 384: 101.4; tolC growth inh: -12.4

Results for CCCCN(C)S(=O)(=O)c1ccc(C(=O)Nc2nnc(CSC)o2)cc1 ?
Jurkat viability: 52.9*; Ecoli WT expand: 14.0; tolC growth inh: 98.5*

What do the screens show for `O=C(CC1Oc2ccccc2NC1=O)NCc1ccccc1` (centres undefined)?
Jurkat viability: 3.7; Ecoli WT expand: 2.0; H69AR growth 86K: 96.5; Fibroblast inh: 99.1; HUVEC prolif 384: 97.0; tolC growth inh: -4.8

What do the screens show for `COCCCNC(=O)c1c(N)n(-c2ccc(S(N)(=O)=O)cc2)c2nc3ccccc3nc12`?
Ecoli WT expand: -6.0

What do the screens show for `Brc1ccc(Nc2nc3ccccc3n3nnnc23)cc1`?
Ecoli WT expand: -8.0; H69AR growth 86K: 35.8*; Fibroblast inh: 78.5; HUVEC prolif 384: 47.5

Results for CSCSC1=C(C#N)C(c2ccc(Cl)cc2)C(C(C)=O)=C(C)N1 (centres undefined) ?
Jurkat viability: 0.1; Ecoli WT expand: -19.0; tolC growth inh: 96.0*

Results for CC(C)(C)n1ncc2c(=O)n(CC(=O)NCc3ccc(F)cc3)cnc21 ?
Jurkat viability: 54.5*; Ecoli WT expand: -5.0; H69AR growth 86K: 21.3*; Fibroblast inh: 83.6; HUVEC prolif 384: 58.3; tolC growth inh: -6.7

Results for COc1ccc(CC(=O)Nc2ccc(-c3noc(-c4ccc(Cl)cc4)n3)cc2)cc1 ?
H69AR growth 86K: 5.1*; Fibroblast inh: 19.1*; HUVEC prolif 384: 42.6

Results for Cc1nc2c(ccc3nc(NC(=O)c4ccc5c(c4)OCCO5)sc32)s1 ?
Jurkat viability: -9.0; Ecoli WT expand: -9.0; H69AR growth 86K: 8.2*; Fibroblast inh: 92.3; HUVEC prolif 384: 7.8*; tolC growth inh: 1.8

How did COC(=O)C(NC(=O)c1ccc(F)cc1)(Nc1ncc(S(=O)(=O)c2ccc([N+](=O)[O-])cc2)s1)C(F)(F)F (centres undefined) do in these assays?
Ecoli WT expand: -4.0

Results for O=C(CCn1c(=O)sc2ccccc21)Nc1cccnc1 ?
H69AR growth 86K: 87.5; Fibroblast inh: 101.0; HUVEC prolif 384: 89.7; tolC growth inh: -15.6

How did Cc1ccc2[nH]c(=O)c(CN(Cc3ccco3)C(=O)c3ccncc3)cc2c1 do in these assays?
Jurkat viability: 40.2*; Ecoli WT expand: -4.0; H69AR growth 86K: 23.1*; Fibroblast inh: 83.0; HUVEC prolif 384: 57.7; tolC growth inh: -4.5

How did CCCOc1c(Br)cc(/C=N/O)cc1OC do in these assays?
Ecoli WT expand: 13.0; H69AR growth 86K: 30.0*; Fibroblast inh: 97.8; HUVEC prolif 384: 63.1

How did CC/C(=C\C(=O)c1cccnc1)Nc1ccc(C)c(C)c1 do in these assays?
Jurkat viability: 3.5; Ecoli WT expand: 3.0; H69AR growth 86K: 85.6; Fibroblast inh: 91.6; HUVEC prolif 384: 96.0; tolC growth inh: 27.0

What do the screens show for `O=C(Nc1cccc(Cl)c1)N1CCN2C(=O)c3ccccc3C12c1ccccc1` (centres undefined)?
Ecoli WT expand: -5.0; H69AR growth 86K: 84.5; Fibroblast inh: 81.9; HUVEC prolif 384: 82.3

Results for COc1ccccc1-n1cnc2cc(C(=O)NCc3ccco3)ccc21 ?
Jurkat viability: -2.4; Ecoli WT expand: 3.0; tolC growth inh: 10.5
